Tests used:
Type in all cases: functional, cell-based
CCRF-CEM = assay: Cytostatic activity against human CEM cells after 3 days by coulter ZI particle counting analysis; conditions: 72 h
Summary of the method: (§1)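 Cells seeded in 96-well plates and grown with or without serial dilutions of compound, 2 days for L1210 and 3 days for CEM and HeLa. IC50 taken as concentration inhibiting cell proliferation by 50%.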

L1210 = assay: Cytostatic activity against mouse L1210 cells after 2 days by coulter ZI particle counting analysis; conditions: L1210, 48 h; summary of the method: as §1
HeLa = assay: Cytostatic activity against human HeLa cells after 3 days by coulter ZI particle counting analysis; conditions: 72 h; summary of the method: as §1

Structure (SMILES)	IC50 (CCRF-CEM) [µM]	IC50 (L1210) [µM]	IC50 (HeLa) [µM]
CCOP(=O)(CCCn1cc(Cn2cc(C(C)=O)c3ccccc32)nn1)OCC	4.54	164	19
CCOP(=O)(CCn1cc(Cn2cc(C(C)=O)c3ccccc32)nn1)OCC	11.4	197	18
CCOP(=O)(CC(O)Cn1cc(Cn2cc(C(C)=O)c3ccccc32)nn1)OCC (centres undefined)	43	> 200	97
CCOP(=O)(OCC)C(O)Cn1cc(Cn2cc(C(C)=O)c3ccccc32)nn1 (centres undefined)	21	> 200	> 200
CCOP(=O)(CCCCn1cc(Cn2c(Cl)nc3c2c(=O)n(C)c(=O)n3C)nn1)OCC	> 200	> 200	> 200
CCOP(=O)(OCC)C(O)CCn1cc(Cn2cc(C(C)=O)c3ccccc32)nn1 (centres undefined)	100	124	> 200
CCOP(=O)(CC(O)Cn1cc(Cn2ccccc2=O)nn1)OCC (centres undefined)	> 200	> 200	> 200
CCOP(=O)(CCCn1cc(Cn2c(Cl)nc3c2c(=O)n(C)c(=O)n3C)nn1)OCC	> 200	> 200	> 200
CCOP(=O)(Cn1cc(Cn2c(Cl)nc3c2c(=O)n(C)c(=O)n3C)nn1)OCC	> 200	> 200	> 200
CCOP(=O)(Cn1cc(Cn2ccccc2=O)nn1)OCC	> 200	> 200	> 200
CCOP(=O)(OCC)C(O)CCn1cc(Cn2c(Cl)nc3c2c(=O)n(C)c(=O)n3C)nn1 (centres undefined)	> 200	> 200	> 200
CCOP(=O)(CCCCn1cc(Cn2cnc3c2c(=O)n(C)c(=O)n3C)nn1)OCC	> 200	> 200	> 200
Cc1cc2ncn(Cc3cn(CCCP(=O)(O)O)nn3)c2cc1C	> 200	> 200	> 200
CCOP(=O)(CCCCn1cc(Cn2ncc(=O)[nH]c2=O)nn1)OCC	> 200	> 200	> 200
CCOP(=O)(Cn1cc(Cn2ncc(=O)[nH]c2=O)nn1)OCC	> 200	> 200	> 200
CCOP(=O)(CC(O)Cn1cc(Cn2ncc(=O)[nH]c2=O)nn1)OCC (centres undefined)	> 200	> 200	> 200
CCOP(=O)(OCC)C(O)Cn1cc(Cn2cnc3c2c(=O)n(C)c(=O)n3C)nn1 (centres undefined)	> 200	> 200	> 200
CCOP(=O)(CCCn1cc(Cn2ncc(=O)[nH]c2=O)nn1)OCC	> 200	> 200	> 200
CCOP(=O)(CCCCn1cc(Cn2cc(C(C)=O)c3ccccc32)nn1)OCC	12	200	> 200
CCOP(=O)(CCCn1cc(Cn2c(=O)c3c(ncn3C)n(C)c2=O)nn1)OCC	> 200	> 200	> 200
CCOP(=O)(CCCCn1cc(Cn2c(=O)c3c(ncn3C)n(C)c2=O)nn1)OCC	> 200	> 200	> 200
CCOP(=O)(OCC)C(O)Cn1cc(Cn2ncc(=O)[nH]c2=O)nn1 (centres undefined)	> 200	> 200	> 200
CCOP(=O)(CCn1cc(Cn2cnc3c2c(=O)n(C)c(=O)n3C)nn1)OCC	> 200	> 200	> 200
CCOP(=O)(CCCCn1cc(Cn2ccc(=O)[nH]c2=O)nn1)OCC	> 200	> 200	> 200
CCOP(=O)(CC(O)Cn1cc(Cn2cnc3c2c(=O)n(C)c(=O)n3C)nn1)OCC (centres undefined)	> 200	> 200	> 200
CCOP(=O)(Cn1cc(Cn2cc(C(C)=O)c3ccccc32)nn1)OCC	2.78	72	11
CCOP(=O)(CCCn1cc(Cn2cnc3c2c(=O)n(C)c(=O)n3C)nn1)OCC	> 200	> 200	> 200
CCOP(=O)(CC(O)Cn1cc(Cn2c(Cl)nc3c2c(=O)n(C)c(=O)n3C)nn1)OCC (centres undefined)	> 200	> 200	> 200
CCOP(=O)(Cn1cc(Cn2cnc3c2c(=O)n(C)c(=O)n3C)nn1)OCC	> 200	> 200	> 200
CCOP(=O)(OCC)C(O)Cn1cc(Cn2cnc3cc(C)c(C)cc32)nn1 (centres undefined)	> 200	> 200	> 200

Results, then the compound that gave them:

IC50 (CCRF-CEM) [µM]	IC50 (L1210) [µM]	IC50 (HeLa) [µM]	Structure (SMILES)
> 200	> 200	> 200	CCOP(=O)(CCCCn1cc(Cn2cnc3c(N)ncnc32)nn1)OCC
163	> 200	> 200	CCOP(=O)(OCC)C(O)CCn1cc(Cn2cnc3cc(C)c(C)cc32)nn1 (centres undefined)
> 200	> 200	> 200	CCOP(=O)(CCCn1cc(Cn2ccccc2=O)nn1)OCC
> 200	> 200	> 200	CCOP(=O)(OCC)C(O)CCn1cc(Cn2ccc(NC(C)=O)nc2=O)nn1 (centres undefined)
> 200	> 200	> 200	Cn1c(=O)c2c(nc(Cl)n2Cc2cn(CCCP(=O)(O)O)nn2)n(C)c1=O
≥ 77	> 200	> 200	CCOP(=O)(OCC)C(O)Cn1cc(Cn2c(=O)n(C(=O)c3ccccc3)c(=O)c3ccccc32)nn1 (centres undefined)
> 200	> 200	> 200	CCOP(=O)(CC(O)Cn1cc(Cn2c(=O)c3c(ncn3C)n(C)c2=O)nn1)OCC (centres undefined)
> 200	> 200	> 200	CCOP(=O)(CCn1cc(Cn2ncc(=O)[nH]c2=O)nn1)OCC
> 200	> 200	> 200	CCOP(=O)(OCC)C(O)CCn1cc(Cn2ncc(=O)[nH]c2=O)nn1 (centres undefined)
> 200	> 200	> 200	CCOP(=O)(OCC)C(O)CCn1cc(Cn2c(=O)c3c(ncn3C)n(C)c2=O)nn1 (centres undefined)
> 200	> 200	> 200	CCOP(=O)(OCC)C(O)CCn1cc(Cn2cc(C)c(=O)[nH]c2=O)nn1 (centres undefined)
24.7	> 200	172	CCOP(=O)(CCCCn1cc(Cn2cnc3cc(C)c(C)cc32)nn1)OCC
> 200	> 200	≥ 149	CCOP(=O)(Cn1cc(Cn2c(=O)c3c(ncn3C)n(C)c2=O)nn1)OCC
> 200	> 200	> 200	Cc1cn(Cc2cn(CCCCP(=O)(O)O)nn2)c(=O)[nH]c1=O
> 200	> 200	> 200	CCOP(=O)(OCC)C(O)Cn1cc(Cn2ccccc2=O)nn1 (centres undefined)
> 200	> 200	> 200	CCOP(=O)(OCC)C(O)CCn1cc(Cn2ccc(=O)[nH]c2=O)nn1 (centres undefined)
> 200	> 200	> 200	CCOP(=O)(OCC)C(O)CCn1cc(Cn2cnc3c2c(=O)n(C)c(=O)n3C)nn1 (centres undefined)
> 200	> 200	> 200	O=C(c1ccccc1)n1c(=O)ccn(Cc2cn(CCCP(=O)(O)O)nn2)c1=O
> 200	> 200	> 200	Cn1c(=O)c2c(ncn2Cc2cn(CC(O)P(=O)(O)O)nn2)n(C)c1=O (centres undefined)

IC50 (CCRF-CEM) [µM]	IC50 (L1210) [µM]	IC50 (HeLa) [µM]	Structure (SMILES)
> 200	> 200	> 200	CCOP(=O)(OCC)C(O)CCn1cc(Cn2ccccc2=O)nn1 (centres undefined)
> 200	> 200	159	CCOP(=O)(CCn1cc(Cn2c(=O)c3c(ncn3C)n(C)c2=O)nn1)OCC
> 200	> 200	200	CCOP(=O)(CCn1cc(Cn2c(Cl)nc3c2c(=O)n(C)c(=O)n3C)nn1)OCC
> 200	> 200	> 200	Nc1ncnc2c1ncn2Cc1cn(CCCCP(=O)(O)O)nn1
> 200	> 200	> 200	CCOP(=O)(CCn1cc(Cn2ccccc2=O)nn1)OCC
97	> 200	42	CCOP(=O)(Cn1cc(Cn2cnc3cc(C)c(C)cc32)nn1)OCC
> 200	> 200	> 200	O=C(c1ccccc1)n1c(=O)c2ccccc2n(Cc2cn(CCCP(=O)(O)O)nn2)c1=O
78	> 200	≥ 150	CCOP(=O)(CC(O)Cn1cc(Cn2cnc3cc(C)c(C)cc32)nn1)OCC (centres undefined)
> 200	> 200	> 200	CCOP(=O)(CCCCn1cc(Cn2cc(C)c(=O)[nH]c2=O)nn1)OCC
> 200	> 200	> 200	CCOP(=O)(OCC)C(O)Cn1cc(Cn2c(Cl)nc3c2c(=O)n(C)c(=O)n3C)nn1 (centres undefined)
> 200	> 200	> 200	CCOP(=O)(CCCCn1cc(Cn2ccc(NC(C)=O)nc2=O)nn1)OCC
> 200	> 200	> 200	CCOP(=O)(OCC)C(O)Cn1cc(Cn2c(=O)c3c(ncn3C)n(C)c2=O)nn1 (centres undefined)
23.4	≥ 200	> 200	CCOP(=O)(CCn1cc(Cn2cnc3cc(C)c(C)cc32)nn1)OCC
> 200	> 200	> 200	CCOP(=O)(CCCCn1cc(Cn2ccccc2=O)nn1)OCC
> 200	> 200	> 200	O=c1ccn(Cc2cn(CCCCP(=O)(O)O)nn2)c(=O)[nH]1
70	> 200	> 200	CCOP(=O)(OCC)C(O)CCn1cc(Cn2c(=O)n(C(=O)c3ccccc3)c(=O)c3ccccc32)nn1 (centres undefined)
≥ 72	> 200	≥ 89	CCOP(=O)(Cn1cc(Cn2c(=O)n(C(=O)c3ccccc3)c(=O)c3ccccc32)nn1)OCC
72	> 200	> 200	CCOP(=O)(CC(O)Cn1cc(Cn2c(=O)n(C(=O)c3ccccc3)c(=O)c3ccccc32)nn1)OCC (centres undefined)
14	189	101	CCOP(=O)(CCCn1cc(Cn2cnc3cc(C)c(C)cc32)nn1)OCC

— ChEMBL document CHEMBL3085765, “The synthesis, antiviral, cytostatic and cytotoxic evaluation of a new series of acyclonucleotide analogues with a 1,2,3-triazole linker” (Eur J Med Chem, 2013)
